We go through four compounds from ChEMBL document CHEMBL4130632, “Targeting Myeloid Differentiation Using Potent 2-Hydroxypyrazolo[1,5- a]pyridine Scaffold-Based Human Dihydroorotate Dehydrogenase Inhibitors” (J Med Chem, 2018).

Some results are limits rather than exact numbers.

In series [1] the target is Dihydroorotate dehydrogenase (quinone), mitochondrial (Homo sapiens, UniProt Q02127). The experiment in a line: Inhibition of recombinant N-terminal GST-tagged human DHODH (31 to 395 residues) expressed in Escherichia coli BL21(DE3) assessed as inhibition of DCIP reduction using dihydroorotate as substrate preincubated for 5 mins followed by substrate addition measured after 5 mins.
Chain of Dihydroorotate dehydrogenase (quinone), mitochondrial (Q02127 whole entry, the tested form may be a part): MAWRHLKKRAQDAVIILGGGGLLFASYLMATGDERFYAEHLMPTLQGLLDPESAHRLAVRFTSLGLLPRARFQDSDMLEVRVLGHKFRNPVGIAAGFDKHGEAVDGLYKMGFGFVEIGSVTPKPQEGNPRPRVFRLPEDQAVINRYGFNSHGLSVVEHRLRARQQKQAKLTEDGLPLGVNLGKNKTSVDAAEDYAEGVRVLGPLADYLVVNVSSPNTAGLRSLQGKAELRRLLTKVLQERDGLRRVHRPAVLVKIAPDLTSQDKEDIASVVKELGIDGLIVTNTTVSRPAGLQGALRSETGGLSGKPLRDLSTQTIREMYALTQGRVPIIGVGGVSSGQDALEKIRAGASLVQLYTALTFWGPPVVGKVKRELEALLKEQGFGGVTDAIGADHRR

Series [2] can be described thus: Stability of the compound in human serum assessed as compound remaining at 37 degC after 24 hrs by RP-HPLC analysis. It is filed as ADME, cell-free. The settings on record: read-out: Stability. The gist of the method:
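Compound from DMSO stock added to human male AB serum (2% cosolvent) and shaken at 37 °C. Samples taken at 0–24 h were deproteinized with 0.1% TFA in acetonitrile, centrifuged and filtered. Analyzed by C18 RP-HPLC (acetonitrile/water 70/30, 0.1% TFA). Value is % unmodified parent at 24 h.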

Series [3] has as its system Jurkat. The experiment in a line: Antiproliferative activity against human Jurkat T cells assessed as DNA content after 72 hrs by Hoechst 33258 dye-based fluorescence assay. It is filed as functional, cell-based.
The next series relates to THP-1. Kind of series: Induction of myeloid differentiation in human THP1 cells assessed as increase in CD14 expression level at 0.1 to 1 uM up to 4 days by propidium iodide staining-based flow cytometry.
In series [4] the test system is Jurkat. Kind of series: Antiproliferative activity against human Jurkat T cells assessed as DNA content after 72 hrs in presence of exogenous uridine by Hoechst 33258 dye-based fluorescence assay. It is filed as functional, cell-based.
In another series the test system is U-937. Kind of series: Induction of myeloid differentiation in human U937 cells assessed as increase in CD11b expression level at 0.1 to 1 uM up to 4 days by propidium iodide staining-based flow cytometry. It is filed as functional. In short, it runs like this: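 Cells plated at 1 × 10^4 with inhibitor 0.1–10 μM. Differentiation was followed daily by flow cytometry, to day 4 for U937 and day 5 for THP1. Markers were PE-CD11b for U937 and FITC-CD14 for THP1, stained 45 min at 4 °C in PBS/2% BSA/1 mM EDTA. Propidium iodide excluded dead cells. Uridine-rescue (100 μM) samples were read at day 3.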

Series [5] has as its system PBMC. Kind of series: Immunosuppressive activity against human PBMC assessed as inhibition of PHA-stimulated cell proliferation preincubated for 2 hrs followed by PHA stimulation for 72 hrs by Hoechst 33258 dye-based fluorescence assay. It is filed as functional.
Series [6] has as its system PBMC. Kind of series: Immunosuppressive activity against human PBMC assessed as inhibition of PHA-stimulated cell proliferation preincubated for 2 hrs followed by PHA stimulation for 72 hrs in presence of exogenous uridine by Hoechst 33258 dye-based fluorescence assay. It is filed as functional.
Series [7] concerns Jurkat. The experiment in a line: Cytotoxicity against human Jurkat T cells assessed as compound concentration required to induce =>30% cell death after 72 hrs by CellTox green assay. It is filed as cell-based. The gist of the method:
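Jurkat T cells (complete X-VIVO 15, 10% FBS, 37 °C, 5% CO2; passages 5–10, mycoplasma-tested), 5 × 10^3/well. Cells exposed to 0.001–100 μM compound or DMSO vehicle for 72 h. Cell death read by CellTox Green. Value is the concentration giving significant (≥30%) cytotoxicity, mean ± SE of three independent experiments.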

Consider `Cn1nc(O)c(C(=O)Nc2c(F)c(F)c(-c3ccccc3)c(F)c2F)n1`, for which the IC50 in series [1] came out at 0.045 µM.

Consider `Cn1c(=O)c(C(=O)Nc2c(F)c(F)c(-c3ccccc3)c(F)c2F)c2ccccn21`, for which the IC50 in series [1] was more than 5 µM.

Take `Cc1c(-c2ccc(-c3ccccc3F)cc2)nc2ccc(F)cc2c1C(=O)O` [BREQUINAR]: in series [2], the remaining at 24 h turned out to be 98%. Also, the IC50 is 0.91 µM in the series with Jurkat [3], 94.2 µM with Jurkat [4], 3.74 µM in the series on PBMC [5] and 59.6 µM in the series on PBMC [6]. In addition, the “%max” value in the series with THP-1 and with U-937 was 40% throughout.

Regarding `C/C(O)=C(\C#N)C(=O)Nc1ccc(C(F)(F)F)cc1` [TERIFLUNOMIDE], the Activity in the series with Jurkat [7] came out at 53 µM.
